In the library only some 4.9% were active in any assay of this set; here they are far more common.
NF-kB neuron act: NF-kB expression increase, human neuronal cells; NF-kB reporter expression; active compounds read high; fold change at 12.5 µM; 190,000 compounds, 1.6% hits; in the data active means fold change above about 3.3
APP 5'UTR act: APP 5'UTR luciferase reporter activation; AID 1276; activation, % at 2 µM; SH-SY5Y APP 5'UTR luciferase reporter, luminescence; zero percent = DMSO vehicle wells; 190,000 compounds, 1% hits;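 active means activation above a set limit, based on mean plus 3 SD of controls, cut at about 140% in these data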
STAT1 inh: STAT1 signaling inhibition; NIH 3T3 STAT1-luciferase reporter, IFN-gamma, luminescence; inhibition, % at 5.5 µM; 200,000 compounds, 0.35% hits; AID 920;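 active means inhibition above a set limit, the mean inhibition across all tested compounds plus 3 SD, cut at about 34% in these data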;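 further: 0% = IFN-gamma with DMSO and 100% = IFN-gamma with 300 µM nifuroxazide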
STAT3 act: STAT3 signaling activation | U3A cells, IL-6 STAT3-luciferase reporter, luminescence; 100% = signal with IL-6 EC80 alone | activation (% of control), % at 5.6 µM | 190,000 compounds, 0.91% hits | AID 871;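 active means activation above the screen-wide mean of compound activation plus 3 SD, cut at about 130% in these data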;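 further: 0% = background luminescence of wells with medium and substrate only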
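system = STAT3-luciferase reporter U3A cells | reagent = IL-6 stimulus at 33 ng/mL final | timing = 1 h compound pre-exposure, 6 h IL-6 stimulation, 37 °C | measured by = luminescence | evaluation = % activation versus median of IL-6-stimulated wells | control set = IL-6-only wells as 100% reference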
STAT1 activator: activators of IFN-gamma induced STAT1 signaling. NIH 3T3 STAT1-luciferase reporter, luminescence; 100% = IFN-gamma alone, no compound. 200,000 compounds, 2.6% hits. activation (% of control), % at 5.5 µM;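 active means activation above the screen-wide mean activation plus 3 SD, cut at about 130% in these data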;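 further: raw ratio to IFN-gamma control signal so 100% means no change and 0% no light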
STAT3 blocker: inhibitors of IL-6 induced STAT3 signaling. AID 862. U3A cells, IL-6 STAT3-luciferase reporter, luminescence; host cell line lacks STAT1. inhibition, % at 5.5 µM. 190,000 compounds, 0.89% hits;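 active means inhibition above the mean inhibition across all screened compounds plus 3 SD, cut at about 44% in these data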;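 further: 0% = DMSO only wells and 100% = 100 µM nifuroxazide control wells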
Starred values were filed as active, the others as inactive; nt = not tested or not shown.

SMILES	NF-kB neuron act	APP 5'UTR act	STAT1 inh	STAT3 act	STAT1 activator	STAT3 blocker
O=C(Nc1ccccc1)c1ccn[nH]1	3.4*	80	-42	97	138*	8
Cc1cccc(N(C(=O)CNC(=O)c2cccs2)C(C(=O)NC2CCCC2)c2cccnc2)c1 (stereo not given)	0.99	-2	-4	98	104	9
O=C(CSc1nc2ccc(NC(=O)CSc3nnnn3-c3ccccc3)cc2s1)Nc1ccccc1	1.2	11	-7	89	106	16
Clc1ccc(-n2cc(COCc3ccccc3)nn2)cc1	4.1*	170*	4	68	97	43
COc1cc(/C=N/NC(=O)c2ccoc2C)ccc1O	2.4	72	-42	88	138*	13
Fc1cccc(/C=N/Nc2ccccn2)c1	2.3	113	-41	100	138*	4
CSc1nsc(SCC(=O)Nc2nc3ccccc3s2)n1	1.2	-10	-1	91	101	10
CCOc1ccccc1NC(=O)CSc1nccn1-c1ccccc1	0.82	5	-4	107	103	-1
Cc1cccc(-c2nc3cc([N+](=O)[O-])ccc3o2)c1	3.5*	82	-19	87	116	19
COc1ccc(/C=N/NC(C)(C)C)c(OC)c1	1.2	12	2	101	98	4
CN(Cc1ccccc1)c1ncnc2c1cnn2-c1ccccc1	4.7*	124	-54	87	150*	19
COc1ccc(/C=N/NC(=O)COc2ccccc2-c2ccccc2)cc1	5.3*	-97	6	109	94	-3
COc1ccc(CNc2nc3ccccc3n2C)c(OC)c1	3.4*	120	-10	97	108	8
COc1ccc(NC(=S)Nc2cc(C)ccn2)c(OC)c1	2.4	nt	-50	141*	145*	-44
COc1ccc(C(C)=O)cc1CSc1nc2ccccc2o1	1.9	18	3	90	97	15
Cc1ccc2oc(-c3ccco3)nc2c1	1.3	54	-42	90	138*	12
CCC(C)(C)NC(=O)c1ccc2c(c1)OCCO2	1.4	18	-1	94	101	10
COCC(C)NC(=O)c1cc(-c2cccc(OC)c2)on1 (stereo not given)	1.5	23	-37	89	134*	16
Clc1nnc(NN=C2CCCC2)c2ccccc12	1.1	25	-8	126	108	-25
Cc1cc(C(=O)CSc2nnnn2-c2ccccc2)c(C)n1CC1CCCO1 (stereo not given)	0.94	8	-43	105	139*	0
Cn1cc([N+](=O)[O-])c(C(=O)N/N=C\c2c[nH]c3ccccc23)n1	1.2	-2	-6	115	103	-13
C(#CC12CC3CC(CC(C3)C1)C2)CN1CCOCC1	1.1	6	1	104	98	-4
Cc1cc(C)cc(OCC(=O)OCC(=O)c2ccc3c(c2)NC(=O)CO3)c1	3.6*	nt	-10	103	109	-6
O=C(/C=C/NNC(=O)c1ccc(Cl)cc1)c1ccccc1	0.91	1	-36	105	133*	-2
O=S(=O)(NCCSc1ccccn1)c1ccc(Br)cc1	1.1	11	-6	101	104	2
SMILES	NF-kB neuron act	APP 5'UTR act	STAT1 inh	STAT3 act	STAT1 activator	STAT3 blocker
O=C(N/N=C/C(Cl)=C/c1ccccc1)c1ccccn1	4.3*	131	-24	83	122	25
Clc1ccc(-c2nnc(CCc3ccccc3)o2)c(Cl)c1	2.5	62	-41	103	137*	1
COc1c(Cl)cc(Cl)cc1C(=O)Nc1ccc(C(=O)O)cc1	1.1	-18	-4	101	104	0
CCN(CC)c1ccc(C=Nc2ccc(N(C)C)cc2)c(O)c1	1.2	79	-33	94	130*	15
CCOC(=O)c1n[nH]c2ccccc12	1.2	10	-10	90	107	16
CS(=O)(=O)N(CC(=O)Nc1ccc2c(c1)OCO2)c1ccccc1	1.2	-6	1	108	98	-3
CC(C)(C)C(=O)NCCc1nc2ccccc2n1CC(=O)c1ccc(Cl)cc1	0.74	-3	2	99	98	2
CNC(=S)N/N=C/c1cccc(OCc2ccccc2F)c1	1.6	34	-36	96	132*	2
CN1CCN(CC(=O)N2c3ccccc3C(C)(c3ccc(Cl)cc3)CC2(C)C)CC1 (stereo not given)	2.4	-3	-3	107	102	-1
Cc1nn(C)c(C(=O)N/N=C/c2ccc(C(F)(F)F)cc2)c1[N+](=O)[O-]	1.1	-5	-2	99	102	0
Cn1c(Sc2nc3ccccc3n2C)nc2ccccc21	1.1	16	9	115	92	-15
Clc1cc(Cl)c2nc(N3CCCCC3)sc2c1	3.3*	63	-26	115	124	-13
O=c1[nH]c(SCc2ccccc2F)nc2ccccc12	1.2	-2	-7	97	105	8
Cc1ccc(-c2ccc(C)c(N)c2C)c(C)c1N	1.1	-7	-1	101	99	8
O=C(CC1Nc2ccccc2NC1=O)Nc1ccc2c(c1)OCO2 (stereo not given)	1.5	31	-14	90	111	14
CCCCCCn1c(NCC)nc2c1c(=O)n(C)c(=O)n2C	0.97	-2	40*	43	64	67*
COc1ccccc1-c1cc(C(F)(F)F)nc(S(=O)(=O)CCCC(=O)Nc2cc(C)on2)n1	1.8	0	35*	99	68	5
COc1ccc(-c2noc(-c3ccccc3Cl)n2)cc1OC	4.9*	125	-47	109	143*	-7
Cc1[nH]c2ccccc2c1N=Nc1cccc(C(=O)O)c1	4.1*	83	-52	109	147*	-9
O=C(Nc1ccccc1Cl)C1CC(=O)n2c(nc3ccccc32)N1 (stereo not given)	1	13	8	96	92	10
COc1cc(/C=N/NC(=S)Nc2cccc(S(=O)(=O)N(C)C)c2)ccc1O	0.47	-4	-13	97	112	12
CCC(COC)NC(=O)CCc1nnc(Cc2cccc(C(F)(F)F)c2)o1 (stereo not given)	1.9	22	-17	95	114	10
O=C(Nc1nccs1)c1ccc(NC(=O)c2ccco2)cc1	1.9	42	-48	104	137*	-4
Cc1cccc(-c2cc3nc4c(c(NCc5ccco5)n3n2)CCCC4)c1	3.2	124	-39	93	135*	14
CCOC(=O)c1c(C)[nH]c(C(=O)COC(=O)C2CC2C)c1C (stereo not given)	4.1*	180*	-56	90	150*	17
Cc1cc(C(=O)CSc2nc3ccc(Cl)cc3[nH]2)c(C)n1C	0.73	11	10	83	90	27
Cc1cccc(OCCNC(=O)c2cccc(Oc3ccc(C(F)(F)F)cc3[N+](=O)[O-])c2)c1	2	-6	2	88	98	17
CCOC(=O)C1=C(C)N=C2SC(C(=O)OC)=CC(=O)N2C1c1cc(OC)c(OC)c(OC)c1 (stereo not given)	0.98	0	-10	115	109	-10
COc1ccc(CNC(=O)COC(=O)c2ccc(Br)cc2)cc1	1.2	5	4	105	96	-6
CCn1c(O)c(C2=c3ccccc3=NC2=O)c2cc(Br)ccc21	1.1	-2	1	134*	97	-35

Screening data: PubChem, several laboratories
